From PubChem BioAssay
CendR NRP1 mod = alters CendR peptide binding to human NRP-1; O14786; FAM-RPARPAR peptide binding to NRP-1, fluorescence polarization; inhibition, % at 25 µM; AID 602438; 360,000 compounds, 0.85% hits;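 active means inhibition or corrected inhibition above about 18%, plus a signal ratio from 0.5 to 1.5, limit read from the data, passing the limit was not always enough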
HIF activator = HIF pathway transcriptional activation | U2OS HRE-luciferase reporter, luminescence; normalized: DMSO 0%, desferrioxamine 100% | activation, % at 7.5 µM (by protocol) | 300,000 compounds, 0.32% hits;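 active means mean activation of at least 10% of the iron chelator positive control signal, with at least half of replicates also reaching 10%; inconclusive means mean and replicate majority disagree about reaching 10%; inactive means mean and most replicates under 10%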
AI-2 QS modul = Vibrio harveyi AI-2 quorum sensing modulation. AID 2094. 300,000 compounds, 0.4% hits. Vibrio harveyi JMH597 AI-2 luminescence/OD600 ratio, 9 h; active compounds read low; strain lacks LuxN and CqsS sensors; 0 = neutral-control median. activity change, % at 7.5 µM; in the data active means activity change below about -75%, passing the limit was not always enough; inconclusive means no clear call, values can overlap the other calls;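 further: luminescence divided by OD600 gain over 9 h not by final OD600 alone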
T cruzi repl = blocks replication of Trypanosoma cruzi; 300,000 compounds, 1.4% hits; T. cruzi beta-gal in NIH3T3, luminescence, 90 h; inhibition, % (test concentration not listed);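 active means mean inhibition across valid replicates above about 55%, limit read from the data; inconclusive means mean below that limit but half or more replicates reach it; inactive means mean below it, under half of replicates reach it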;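 further: signal also drops with host cell toxicity which is not excluded here; 0% = plate median of DMSO wells and 100% = zero luminescence signal; higher percent means less beta-gal luminescence so fewer parasites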
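Incubation – ≥90 h infection period, 3 h prior cell attachment · System – NIH/3T3 fibroblasts plus reporter T. cruzi · Doses – compound pinned at 50 nL/well, DMSO · Read-out basis – percent inhibition of parasite-derived β-gal signal · Signal – luminescent β-galactosidase signal after 60 min lysis · Also added – 5000 T. cruzi trypomastigotes/well · Medium – Low-serum DMEM with 2% FBS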
V-ATPase pH = regulators of yeast V-ATPase proton transport; 350,000 compounds, 0.37% hits; S. cerevisiae, pHLuorin cytosolic pH fluorescence; response, % at 10 µM; AID 504577; in the data active means response mostly above about 7.3%, no sharp cut-off; inactive means mostly below about 5.4%; further: actives read high
CR mimetic SO = yeast age-related superoxide inhibition as caloric restriction mimetic | S. cerevisiae aged cells, superoxide DHE fluorescence; active compounds read low | superoxide response (% of plate mean), % at 10 µM | 330,000 compounds, 0.18% hits;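 active means superoxide response under a set limit, about three screen SD below normal, cut at about 65% in these data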;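 further: yeast aged for seven days with compound at 30 °C before DHE staining; 100% = average MFI of all compound-treated wells on the plate with controls excluded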
An asterisk follows results filed as active; u = inconclusive; x = no result given; + = active, no number. Compounds with a hit are over-represented: about 3% of the library has one in this group of screens.

SMILES	CendR NRP1 mod	HIF activator	AI-2 QS modul	T cruzi repl	V-ATPase pH	CR mimetic SO
CCn1c(=O)c(CCC(=O)N2CCN(c3ccccn3)CC2)c(C)c2c(C)nn(-c3cccc(C)c3)c21	2	0	14	58*	4	89
O=C(c1ncn(Cc2ccccc2)c1C(=O)N1CCc2ccccc2C1)N1CCc2ccccc2C1	30*	x	x	x	-3	102
CCOc1ccc(C(=O)OC2CCN(C)CC2)cc1	10	2	6	37	2	88
C=CCNc1nc(C(=O)OCC(=O)Nc2cc(S(C)(=O)=O)ccc2Cl)cs1	1	0	17	-15	2	106
O=C1[C@H]2[C@@H](c3ccc(F)cc3)N3C(=O)N(c4ccc(Br)cc4)C(=O)[C@@]3(Cc3ccc(Cl)cc3)[C@H]2C(=O)N1C1CCCCC1	-2	-1	22	-2	12*	95
COc1ccc(/C=C/C(=O)NCC(=O)N/N=C/c2ccc(OC)cc2)cc1	20*	0	16	2	2	97
COc1ccc(-c2cc3c(=O)n(CC(=O)NCc4ccc(F)cc4)ncn3n2)cc1	-10	1	13	-37	-4	87
CSCC[C@@H](C(=O)NCc1cccs1)N1Cc2ccccc2C1=O	21*	0	16	-2	0	104
CCCCOc1ccc(-c2nc(=S)[nH][nH]2)cc1	0	2	-89*	-11	-2	102
COc1ccc([C@H]2/C=C\CN(S(=O)(=O)c3ccc4ccccc4c3)[C@@H](C)C(=O)N2Cc2ccc(F)cc2)cc1	24	0	4	59*	-1	101
CN(C)c1nc(-c2cccnc2)nc(-c2ccccc2)c1C#N	9	0	13	7	0	97
CN1/C(=C/c2cccc[n+]2C)Sc2ccccc21	-6	-18	24	63*	-1	112
COCCNC(=O)/C(C#N)=C/c1ccc2c(c1)OCO2	35*	0	6	-27	0	109
Cc1c(Cl)cnc(NC(=O)COC(=O)[C@H](C)NC(=O)c2ccccc2)c1Cl	26*	x	x	x	2	104
COc1ccc(N2CCOCC2)c(NC(=O)c2cccc3ccccc23)c1	8	1	23	1	0	116
OC(COCc1ccco1)CN1CCN(C(c2ccccc2)c2ccccc2)CC1 (stereo unspecified)	8	0	14	22	-3	100
Cc1cccnc1C1=NOC(Cc2ccccc2)C(=O)N1Cc1ccc2c(c1)OCO2 (stereo unspecified)	-15	x	x	x	x	x
O=[N+]([O-])c1nn(-c2ccc3c(c2)OCCO3)n(O)c1=NCc1ccc(F)cc1Cl	-3	3	9	25	7	90
O=C(CNC(=O)c1ccccc1F)OCn1nnc2ccccc2c1=O	-9	x	x	x	5	115
CS(=O)(=O)N(CC(=O)Nc1ccc(Br)cc1F)C1CCCCC1	-4	-5	15	-9	1	94
COc1ccc(S(=O)(=O)NCCN2CCOCC2)c(C)c1C	2	-1	x	8	-1	95
CC(C)C(=O)N1N=C(c2ccc(NS(C)(=O)=O)cc2)CC1c1cccs1 (stereo unspecified)	-7	x	29	11	-8	96
COc1ccc(C(=O)N2C(=O)c3ccc(N)cc3C2=O)cc1	-3	1	17	-15	-2	94
COC(=O)CCCC1=CC2=C(c3ccccc3)C(=O)C(C)(OC(=O)C3CCCC3)C(=O)C2=CN1C1CCCC1 (stereo unspecified)	30*	0	40	14	5	94
CCC(C)Nc1nc(N)c([N+](=O)[O-])c(Nc2cc(OC)ccc2OC)n1 (stereo unspecified)	52*	-1	20	28	1	80
SMILES	CendR NRP1 mod	HIF activator	AI-2 QS modul	T cruzi repl	V-ATPase pH	CR mimetic SO
NC(=S)N/N=C/c1ccc(/C=N/NC(N)=S)cc1	-15	0	27	-8	1	84
COc1ccc(-c2c[n+](CC(=O)c3ccccc3)c3n2CCCCC3)cc1	-17	0	4	28	-1	107
S=c1nc[nH]c2nc[nH]c12	0	3	-154*	u	-6	99
CCOC(=O)C1=C(c2ccccc2)O/C(=C(/C#N)C(F)(F)F)S1	x	3	7	70*	x	97
Cc1ccnc(NS(=O)(=O)c2ccc(NC(=O)c3ccc([N+](=O)[O-])s3)cc2)n1	-18	-1	38	67*	1	129
O=C(O)c1cn(Cc2ccccc2)c2ccc(Cl)cc2c1=O	23*	-1	20	19	-5	109
Cc1ccc(C)c(N2CCN(C(=O)c3ccc(Cn4c(=S)[nH]c5ccc(N6CCOCC6)cc5c4=O)cc3)CC2)c1	-4	1	16	75*	-3	107
CC1=C(C(=O)N2CCCCC2)C2(CCC(C)CC2)OC1=O (stereo unspecified)	-1	0	14	-6	-2	116
CCOc1ccccc1Oc1coc2cc(OC)ccc2c1=O	6	-23	22	1	-3	86
CCNC(=O)NC(=O)c1csc([N+](=O)[O-])c1	-12	-1	23	59*	-2	121
O=C(Nc1nccs1)C(NS(=O)(=O)c1ccc(Br)s1)c1ccccc1 (stereo unspecified)	3	0	10	-4	4	99
Cc1nn(-c2ccccc2)c(C)c1CNC(=O)c1ccc(S(=O)(=O)NCc2ccco2)cc1	-15	x	x	x	20*	102
COc1ccc(CN(C)C(=O)CNC(=O)c2sc3ccccc3c2Cl)c(OC)c1OC	46*	x	x	x	-5	x
Cc1ccc2nc(NNC(=O)c3ccc4c(c3)OCCO4)sc2c1	-2	0	-58	-6	-1	121
O=C(CCc1nc(-c2ccccc2)no1)NC1CCCCC1	16	0	24	2	-5	82
CCCCn1c(N)c(N(CCOC)C(=O)c2cccc(N3C(=O)c4ccccc4C3=O)c2)c(=O)[nH]c1=O	-2	0	10	-5	8	111
COc1ccc(CC2(CO)CCN(CC3=Cc4cc(Cl)ccc4OC3)CC2)cc1	6	0	12	66*	1	69
Cc1ccc2sc(N3CCN(C(=O)c4ccc([N+](=O)[O-])o4)CC3)nc2c1C	2	0	22	59*	2	107
COc1ccc(C2SCC(=O)N2Cc2ccccc2)cc1 (stereo unspecified)	10	-1	-4	4	0	101
CCNc1nc(NCC)nc(N/N=C/c2ccc([N+](=O)[O-])o2)n1	-11	-1	-158*	47	1	113
COc1ccc([C@H]2/C=C\CN(C(=O)[C@H](Cc3ccccc3)NC(=O)OCC3c4ccccc4-c4ccccc43)CC(=O)N2Cc2ccc(F)cc2)cc1	15	0	13	17	-1	101
COc1ccc(S(=O)(=O)NC(C)C(=O)NCCN2CCOCC2)cc1Cl (stereo unspecified)	0	-1	12	4	-1	101
COc1ccccc1/C=C/C(=O)OCC(=O)NCc1ccc2c(c1)OCO2	-7	x	x	x	0	104
Cc1cccc(NC(=S)N2CCC(N(C)CC3CCCO3)CC2)c1C (stereo unspecified)	-2	0	13	7	8	106
COc1ccc2c(c1)c1nc3ccccc3nc1n2Cc1ccc(OC(C)C)c(OC)c1	-9	0	18	6	-2	96
